What all share (format): functional
Test [1] relates to Rattus norvegicus. The test is described as follows: Intravenous antihypertensive effect in conscious, spontaneously hypertensive rats a dose of 500 ug/kg. The gist of the method: (§1)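 Male Okamoto spontaneously hypertensive rats (about 300 ± 20 g), restrained supine. The iliac artery was cannulated to a pressure recorder. After a stabilization period, the sodium salt was injected into the lateral caudal vein: acid dissolved in absolute ethanol, neutralized with 0.6 M NaHCO3, diluted in saline. Maximum fall in mean arterial blood pressure (mmHg), mean of two experiments.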

Test [2] has as its system Rattus norvegicus. Briefly: Intravenous, antihypertensive effect in conscious, spontaneously hypertensive rats, Duration of action was determined at a compound dose of 500 ug/kg; 25-30.
Test [3] deals with Rattus norvegicus. The test is described as follows: Intravenous, antihypertensive effect in conscious, spontaneously hypertensive rats, Duration of action was determined at a compound dose of 100 ug/kg; 10-20.
For test [4], the system named is Rattus norvegicus. The test is described as follows: Intravenous, antihypertensive effect in conscious, spontaneously hypertensive rats, Duration of action was determined at a compound dose of 300 ug/kg; 25-30.
Test [5] concerns Rattus norvegicus. Briefly: Intravenous antihypertensive effect in conscious, spontaneously hypertensive rats a dose of 100 ug/kg. The method, boiled down: as §1
Test [6] deals with Rattus norvegicus. The test is described as follows: Intravenous antihypertensive effect in conscious, spontaneously hypertensive rats, Duration of action was determined at a compound dose of 10 ug/kg.
The test system of test [7] is Rattus norvegicus. Briefly: Intravenous antihypertensive effect in conscious, spontaneously hypertensive rats a dose of 300 ug/kg. The gist of the method:
as §1

Test [8] has as its system Rattus norvegicus. The test is described as follows: Intravenous antihypertensive effect in conscious, spontaneously hypertensive rats a dose of 10 ug/kg. The gist of the method: as §1
The test system of test [9] is Rattus norvegicus. Briefly: Intravenous antihypertensive effect in conscious, spontaneously hypertensive rats a dose of 30 ug/kg. The gist of the method:
as §1

In test [10] the test system is Rattus norvegicus. Briefly: Intravenous, antihypertensive effect in conscious, spontaneously hypertensive rats, Duration of action was determined at a compound dose of 30 ug/kg.
The subject of test [11] is Rattus norvegicus. Briefly: Intravenous antihypertensive effect in conscious, spontaneously hypertensive rats, Duration of action was determined at a compound dose of 100 ug/kg.
Test [12] concerns Rattus norvegicus. The test is described as follows: Intravenous antihypertensive effect in conscious, spontaneously hypertensive rats, Duration of action was determined at a compound dose of 10 ug/kg; 30-45.
The subject of test [13] is Rattus norvegicus. The test is described as follows: Intravenous antihypertensive effect in conscious, spontaneously hypertensive rats, Duration of action was determined at a compound dose of 30 ug/kg; 45-50.

Turning to `CCCCC[C@H](O)/C=C/[C@H]1[C@H](O)CC(=O)[C@@H]1C/C=C\CCCC(=O)O` [DINOPROSTONE], the “Max lowering MABP” value with Rattus norvegicus [1] came to 50 mmHg; in the test with Rattus norvegicus [5], 72 mmHg; in the test on Rattus norvegicus [7], 70 mmHg; in the test with Rattus norvegicus [8], 60 mmHg; in the test with Rattus norvegicus [9], 72 mmHg. The Duration was 25 min in the test on Rattus norvegicus [2]; 10 min in the test on Rattus norvegicus [3]; 25 min with Rattus norvegicus [4]; under 5 min in the test on Rattus norvegicus [6]; under 5 min with Rattus norvegicus [10].
As for `C=CC(O)(C/C=C/C1[C@H](O)CC(=O)[C@@H]1C/C=C/CCCC(=O)O)CCCC` (stereo partly specified), the Duration is reported as over 200 min in the test on Rattus norvegicus [11], 30 min with Rattus norvegicus [12] and 45 min with Rattus norvegicus [13]. Also, the “Max lowering MABP” value with Rattus norvegicus [5] was found to be 65 mmHg; in the test on Rattus norvegicus [8] it was 30 mmHg; in the test on Rattus norvegicus [9], 55 mmHg.

These data come from ChEMBL document CHEMBL1122145, “Prostaglandins and congeners, 29. (16RS)-(+/-)-15-Deoxy-16-hydroxy-16-vinyl-prostaglandin E2, an orally and transdermally active hypotensive agent of prolonged duration” (1982).
